Source: ChEMBL document CHEMBL1142116, “Mixed lignan-neolignans from Tarenna attenuata” (J Nat Prod, 2007)
pIC50: −log10 of the molar value.

Columns and labels:
Assay type in all cases: functional
[1] = system: Radical scavenging activity; assay: Antioxidant effect assessed as DPPH radical scavenging activity
Method in brief: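 Compound at five concentrations (0.16–100.0 µM) mixed 1:1 with 0.1 mM DPPH in EtOH, 30 min at 37 °C, absorbance at 517 nm. Scavenging % = (Acontrol − Asample)/Acontrol × 100; IC50 from concentration series.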

[2] = system: PC-12; assay: Antioxidant effect against hydrogen peroxide-induced impairment in PC12 cells assessed as cell viability at 0.4 uM by MTT assay relative to control; details: Rattus norvegicus, read-out: Activity
Method in brief: (§1)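 PC12 cells seeded in RPMI 1640 with 10% newborn bovine serum; after 24 h, compound (0.4–50 µM) added together with freshly prepared H2O2 (0.2 mM final) in PBS for 1 h. Then MTT (0.5 mg/mL in PBS) for 4 h, lysis with 5% i-BuOH/10% SDS/0.004% HCl overnight, OD 570 nm; viability as % of untreated control; n = 5, mean ± SD.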

[3] = system: PC-12; assay: Antioxidant effect against hydrogen peroxide-induced impairment in PC12 cells assessed as cell viability at 2 uM by MTT assay relative to control; details: Rattus norvegicus, read-out: Activity; method in brief: as §1
[4] = system: PC-12; assay: Antioxidant effect against hydrogen peroxide-induced impairment in PC12 cells assessed as cell viability at 10 uM by MTT assay relative to control; details: Rattus norvegicus, read-out: Activity; method in brief: as §1
[5] = system: PC-12; assay: Antioxidant effect against hydrogen peroxide-induced impairment in PC12 cells assessed as cell viability at 50 uM by MTT assay relative to control; details: Rattus norvegicus, read-out: Activity; method in brief: as §1

With COc1cc(C(O)C(CO)Oc2c(OC)cc([C@@H]3Oc4c(OC)cc(/C=C/C=O)cc4[C@H]3CO)cc2OC)ccc1O (stereo not given in full) the pIC50 [1] was 3.83, the viability at 0.4 µM [2] was 56.9% and the viability at 2 µM [3] was 56.8%. The viability at 10 µM [4] was 62.6% and the viability at 50 µM [5] was 64.8%.
COc1cc2c(c(OC)c1O)[C@@H](CO)[C@@H](c1cc(OC)c(OC)c(OC)c1)O2 gave a pIC50 [1] of 4.35, a viability at 0.4 µM [2] of 61.4% and a viability at 2 µM [3] of 58%. For the same compound, the viability at 10 µM [4] was 58.2% and the viability at 50 µM [5] was 55%.
In the case of CCOC(c1ccc(O)c(OC)c1)C(O)CO (stereo not given), the pIC50 [1] was 3.88, the viability at 0.4 µM [2] was 54.1% and the viability at 2 µM [3] was 54.9%. It also gave a viability at 10 µM [4] of 56.8% and a viability at 50 µM [5] of 57.3%.
Work on COc1cc([C@H](O)[C@@H](CO)Oc2c(OC)cc([C@@H]3OC[C@@H]4[C@H]3CO[C@H]4c3cc(OC)c(O[C@H](CO)[C@@H](O)c4cc(OC)c(O)c(OC)c4)c(OC)c3)cc2OC)ccc1O yielded a pIC50 [1] of 4.06, a viability at 0.4 µM [2] of 51.9% and a viability at 2 µM [3] of 54.3%. It also gave a viability at 10 µM [4] of 54.7% and a viability at 50 µM [5] of 54.1%.
COc1cc(C(O)C(CO)Oc2ccc(C(O)C(CO)Oc3c(OC)cc([C@@H]4Oc5c(OC)cc(/C=C/C=O)cc5[C@H]4CO)cc3OC)cc2OC)ccc1O (stereo not given in full) gave a pIC50 [1] of 3.70, a viability at 0.4 µM [2] of 52.8% and a viability at 2 µM [3] of 47.9%. For the same compound, the viability at 10 µM [4] was 64.4% and the viability at 50 µM [5] was 55.9%.
Work on COc1cc(C(O)C(CO)Oc2c(OC)cc(C(O)C(CO)Oc3c(OC)cc([C@@H]4Oc5c(OC)cc(/C=C/C=O)cc5[C@H]4CO)cc3OC)cc2OC)ccc1O (stereo not given in full) yielded a pIC50 [1] of 3.90, a viability at 0.4 µM [2] of 50.3% and a viability at 2 µM [3] of 54.7%. For the same compound, the viability at 10 µM [4] was 55.2% and the viability at 50 µM [5] was 51%.
Compound COc1cc(C(O)C(CO)Oc2c(OC)cc([C@@H]3OC[C@@H]4C(=O)OC[C@@H]43)cc2OC)ccc1O (stereo not given in full) has a pIC50 [1] of 4.14, a viability at 0.4 µM [2] of 59.3% and a viability at 2 µM [3] of 61.8%. For the same compound, the viability at 10 µM [4] was 59.4% and the viability at 50 µM [5] was 45.7%.
For COc1cc([C@H](O)[C@@H](CO)Oc2c(OC)cc([C@@H]3OC[C@@H]4[C@H]3CO[C@H]4c3cc(OC)c(O[C@H](CO)[C@@H](O)c4ccc(O)c(OC)c4)c(OC)c3)cc2OC)ccc1O, the pIC50 [1] was 4.26, the viability at 0.4 µM [2] was 52.2% and the viability at 2 µM [3] was 53.2%. The viability at 10 µM [4] was 54.3% and the viability at 50 µM [5] was 55.3%.
For CC1=NN(c2ccccc2)C(=O)C1 [EDARAVONE], the pIC50 [1] was 4.57, the viability at 0.4 µM [2] was 55.5% and the viability at 2 µM [3] was 53.1%. It also gave a viability at 10 µM [4] of 47.8% and a viability at 50 µM [5] of 25.6%.
